Assay results published in the array DNA melting data of Ke et al. (doi:10.1101/2024.01.08.574731).

Experiments:
[1] = melting temperature; fluorescence melt of hairpins on a sequencing array, two-state fit, raised by 9.35 °C to match UV melts; conditions: sodium 0.088 M
Method in brief: (§1)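 To match UV melts, fitted temperatures were raised by 9.35 °C. These fits were bootstrapped two-state models that gave melting temperature and folding enthalpy, combined by inverse variance over four replicates. The input was normalised Cy3 fluorescence of library hairpins with annealed Cy3 and quencher oligos on a sequenced MiSeq flow cell, imaged in 50 mM Na-HEPES pH 8.0, 25 mM NaCl in 2.5 °C steps up to 60 °C.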

[2] = folding enthalpy; higher = less favourable; fluorescence melt of hairpins on a sequencing array, two-state fit; conditions: sodium 0.088 M
Method in brief: as §1

Sequence	Tm [1] [°C]	folding enthalpy [2] [kJ/mol]
GTCGCGTCGAAAGACGAC (((..(((....))))))	35.5	-36
GTCGCTACGAAAGTAGAC (((..(((....))))))	33.3	-60.9
GTCGGACCGAAAGGTGAC (((..(((....))))))	41.3	-75.2
GTCGGACGAAAGTCAGAC (((.(((....))).)))	59.3	-167
GTCGGAGGAAACTCTGGC (.(.(((....))).).)	37.2	-118
GTCGGCCGAAAGGCGGAC (((.(((....))).)))	67.8	-115
GTCGGCGAAAGCCTTGAC ((((((....)))..)))	40.5	-54.5
GTCGGCGGAAACGTCGAC ((((.((....)).))))	62	-215
GTCGGGCGAAAGCCAGAC (((.(((....))).)))	65.2	-125
GTCGGGGGAAACCTCGAC ((((.((....)).))))	55.5	-185
GTCGGTACGAAAGTAGAC (((..(((....))))))	31.9	-44.6
GTCGGTGGAAACACTGAC (((.(((....))).)))	54.4	-170
GTCGTACGAAAGTATGAC (((.(((....))).)))	54.3	-175
GTCGTAGGAAACCACGAC (((((.(....).)))))	49.1	-133
GTCGTAGGAAACTATGAC (((.(((....))).)))	45.2	-148
GTCGTAGGAAACTGCGAC ((((.((....)).))))	53.5	-231
GTCGTAGGAAACTGTGAC (((..((....))..)))	30.8	-69.4
GTCGTCCCGAAAGGGGAC (((..(((....))))))	45.1	-48.7
GTCGTCCGAAAGGAGAC (((.(((....))))))	49.3	-86.3
GTCGTCGAAAGACAGAC ((((((....))).)))	51.6	-112
GTCGTCGAAAGACAGGAC ((((((....)))..)))	41	-76.5
GTCGTCGAAAGACTGAC ((((((....))).)))	47.5	-81
GTCGTCGAAAGACTTGAC ((((((....)))..)))	38.4	-71.1

Sequence	Tm [1] [°C]	folding enthalpy [2] [kJ/mol]
GTCGTCGGAAACGACGGC (.(((((....))))).)	65.5	-105
GTCGTCTCGAAAGAGGAC (((..(((....))))))	39	-90.6
GTCGTGAAAACGAC (((((....)))))	60.8	-128
GTCGTGCCGAAAGGCGAC (((..(((....))))))	44.6	-58.2
GTCGTGCGAAAGCAAGAC (((.(((....))).)))	59.7	-145
GTCGTGCGAAAGCAGAC (((.(((....))))))	56.5	-88.6
GTCGTGGGAAACCACAAC ((.((((....)))).))	40.3	-65.6
GTCGTGGGAAACCATGAC (((.(((....))).)))	52.5	-192
GTCGTTACGAAAGTAGAC (((..(((....))))))	44.8	-122
GTCGTTGCGAAAGCAGAC (((..(((....))))))	49.2	-88.2
GTCTAAGGAAACTTAGGC (.(((((....))))).)	38.1	-107
GTCTACACGAAAGTGGAC (((..(((....))))))	37.2	-59
GTCTACGAAAGTAAAGAC ((((((....)))..)))	37.3	-99.5
GTCTACGAAAGTAGAGAC ((((((....)))..)))	40.1	-53.4
GTCTACGAAAGTAGCGAC ((((((....)))..)))	47	-73.6
GTCTACGAAAGTATGAC ((((((....))).)))	42.3	-99.7
GTCTACGGAAACATAGAC (((((.(....).)))))	31	-113
GTCTACGGAAACGTGGAC (((.(((....))).)))	53.1	-166
GTCTAGCCGAAAGGCGAC (((..(((....))))))	43.1	-45
GTCTAGGGAAACTTAGAC (((((.(....).)))))	37.4	-152
GTCTATCGAAAGATTGAC (((.(((....))).)))	46.3	-147
GTCTATGGAAACATGGAC (((.(((....))).)))	45.6	-130
GTCTCACGAAAGTGTGAC (((.(((....))).)))	53.8	-182

Sequence	Tm [1] [°C]	folding enthalpy [2] [kJ/mol]
GTCTCAGGAAACTGAGAC (((((((....)))))))	59.5	-193
GTCTCAGGAAACTGGGAC (((.(((....))).)))	49.8	-149
GTCTCCCGAAAGGGTGAC (((.(((....))).)))	56.5	-130
GTCTCCGAAAGGAACGAC ((((((....)))..)))	36.3	-98.3
GTCTCCGAAAGGAAGAC ((((((....))).)))	52.1	-114
GTCTCCGAAAGGACAGAC ((((((....)))..)))	37.2	-72.2
GTCTCCGAAAGGACCGAC ((((((....)))..)))	28.2	-70.7
GTCTCCGAAAGGAGAGAC ((((((....)))..)))	48	-47.6
GTCTCCGAAAGGATCGAC ((((((....)))..)))	31.4	-61.3
GTCTCCGAAAGGATGGAC ((((((....)))..)))	35.2	-73.4
GTCTCCGGAAACGGAAAC ((.((((....)))).))	36.3	-68
GTCTCGCCGAAAGGCGAC (((..(((....))))))	39.5	-25.2
GTCTCGGGAAACCGAGGC (.(((((....))))).)	57.6	-121
GTCTCGGGAAACTGAGAC (((((.(....).)))))	51.5	-179
GTCTCTGGAAACAGAGAC (((((((....)))))))	62.8	-178
GTCTGAACGAAAGTTGAC (((..(((....))))))	31.7	-68.8
GTCTGAGGAAACTTAGAC ((((.((....)).))))	39.9	-128
GTCTGCGAAAGCACGAC ((((((....))).)))	50.2	-89.8
GTCTGCGAAAGCAGCGAC ((((((....)))..)))	60.6	-52.1
GTCTGCGAAAGCATTGAC ((((((....)))..)))	40.2	-58.4
GTCTGCGGAAACGCAAAC ((.((((....)))).))	38	-63.7
GTCTGCGGAAACGTAGGC (.((.((....)).)).)	42.4	-112
GTCTGGACGAAAGTCGAC (((..(((....))))))	38.4	-73.7

Sequence	Tm [1] [°C]	folding enthalpy [2] [kJ/mol]
GTCTGGCGAAAGCCGGAC (((.(((....))).)))	69	-107
GTCTGGGGAAACCCAAAC ((.((((....)))).))	31.8	-60
GTCTGTCCGAAAGGAGAC (((..(((....))))))	31.3	-63.2
GTCTTCCGAAAGGATGAC (((.(((....))).)))	53.1	-177
GTCTTCGAAAGAAAGAC ((((((....))).)))	42.6	-91.2
GTCTTCGAAAGAACAGAC ((((((....)))..)))	28.3	-69.3
GTCTTCGAAAGAAGAC ((((((....))))))	62.4	-127
GTCTTGGGAAACCAGGAC (((.(((....))).)))	47.2	-127
GTCTTGGGAAACTAAGGC (.(((.(....).))).)	29	-81
GTCTTTCCGAAAGGAGAC (((..(((....))))))	29.2	-44.3
GTCTTTGCGAAAGCAGAC (((..(((....))))))	34.6	-68.2
GTCTTTGGAAACAAAGGC (.(((((....))))).)	46.6	-123
GTGAAAGAAATTTCAC ((((((....))))))	44.3	-123
GTGAAAGGAAACTTTTAC ((.((((....)))).))	31.3	-95.7
GTGAACGAAAGTTACAC ((((((....))).)))	38.8	-74.2
GTGAACGAAAGTTATCAC ((((((....)))..)))	31	-55
GTGAACGAAAGTTCTCAC ((((((....)))..)))	35	-59.7
GTGAACGAAAGTTGCCAC ((((((....)))..)))	25.9	-40.8
GTGAACGCGAAAGCGCAC (((..(((....))))))	42.3	-61.8
GTGAACGGAAACGTTCGC (.(((((....))))).)	56.9	-121
GTGAAGGAAACTTCAC ((((((....))))))	54.1	-136
GTGAATCGAAAGATACAC (((.(((....))).)))	46.9	-117
